# Assay results taken from BindingDB's records for doi:10.1021/jm100062h (Ferrara University, 2010).
# Target: T1, Transient receptor potential cation channel subfamily A member 1 (Homo sapiens, UniProt O75762)
# Test: Activation of TRPA1 channel
# Summary of the method: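 Cell lines transfected with TRPA1 and loaded with a calcium-sensitive dye, read on FLIPR. Calcium influx is counted as the change in fluorescence above background. Each material was tested by preincubation or by direct addition. Calcium counts are expressed as a percentage of the control calcium count.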
# T1 sequence (O75762 whole entry): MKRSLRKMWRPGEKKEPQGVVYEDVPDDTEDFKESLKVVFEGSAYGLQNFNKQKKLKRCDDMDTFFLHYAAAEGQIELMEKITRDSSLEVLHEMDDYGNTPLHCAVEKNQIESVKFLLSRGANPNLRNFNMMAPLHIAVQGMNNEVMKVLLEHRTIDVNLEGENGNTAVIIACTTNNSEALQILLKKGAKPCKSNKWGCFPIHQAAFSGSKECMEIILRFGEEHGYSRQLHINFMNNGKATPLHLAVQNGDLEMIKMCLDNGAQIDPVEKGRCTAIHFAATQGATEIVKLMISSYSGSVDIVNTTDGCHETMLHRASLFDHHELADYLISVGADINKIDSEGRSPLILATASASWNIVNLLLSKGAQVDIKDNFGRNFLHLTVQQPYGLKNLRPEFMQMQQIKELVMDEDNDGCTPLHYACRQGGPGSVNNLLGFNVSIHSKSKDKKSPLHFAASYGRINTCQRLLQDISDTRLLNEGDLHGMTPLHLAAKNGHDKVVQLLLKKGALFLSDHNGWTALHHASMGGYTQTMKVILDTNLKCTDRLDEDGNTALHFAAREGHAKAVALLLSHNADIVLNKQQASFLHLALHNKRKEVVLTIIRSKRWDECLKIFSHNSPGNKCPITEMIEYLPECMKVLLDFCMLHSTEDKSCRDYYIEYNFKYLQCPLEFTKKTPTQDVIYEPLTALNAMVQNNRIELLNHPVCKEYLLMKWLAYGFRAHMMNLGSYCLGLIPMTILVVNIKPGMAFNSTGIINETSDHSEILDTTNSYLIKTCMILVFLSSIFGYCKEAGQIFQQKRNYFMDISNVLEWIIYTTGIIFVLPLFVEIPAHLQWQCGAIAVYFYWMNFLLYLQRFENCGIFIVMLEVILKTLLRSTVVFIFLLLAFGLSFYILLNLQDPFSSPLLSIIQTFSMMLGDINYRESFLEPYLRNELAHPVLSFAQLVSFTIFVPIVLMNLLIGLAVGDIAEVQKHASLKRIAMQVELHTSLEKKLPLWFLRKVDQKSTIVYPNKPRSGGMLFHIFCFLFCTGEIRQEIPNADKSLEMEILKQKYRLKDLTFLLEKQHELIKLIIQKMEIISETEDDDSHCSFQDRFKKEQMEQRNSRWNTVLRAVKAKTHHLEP
row,SMILES,EC50 [µM]
1,CC(C)[C@@H]1CC[C@@H](C)C[C@H]1O,28.4

# Target: T1, Transient receptor potential cation channel subfamily A member 1
# Test: Antagonist activity at human TRPA1 channel expressed in CHO cells assessed as inhibition of cinnamaldehyde-induced intracellular calcium influx
row,SMILES,IC50 [µM]
1,CCC(N=O)C(C)=Cc1cncc2ccccc12 (stereo unspecified) [1-(isoquinolin-4-yl)-2-methylpent-1-en-3-one oxime],> 100
2,CCC(N=O)C(C)=Cc1cnccc1C (stereo unspecified) [2-methyl-1-(4-methylpyridin-3-yl)pent-1-en-3-one oxime],> 100
3,CCC(N=O)C(C)=Cc1ccc(C(F)(F)F)nc1 (stereo unspecified) [2-methyl-1-(6-(trifluoromethyl)pyridin-3-yl)pent-1-en-3-one oxime],> 100
4,CCC(N=O)C(C)=Cc1ccc(C)nc1 (stereo unspecified) [2-methyl-1-(6-methylpyridin-3-yl)pent-1-en-3-one oxime],> 100
5,CCC(N=O)C(C)=Cc1cnc2ccccc2c1 (stereo unspecified) [2-methyl-1-(quinolin-3-yl)pent-1-en-3-one oxime],> 100
